Measurements of several laboratories.
Lines come from different studies, so protocols differ.
Organism: Mycobacterium tuberculosis
Effect on: microbial growth

O=C(O)c1cc(O)c2c(c1)C(=O)c1cccc(O)c1C2=O has an MIC of > 320 µM (resazurin; H37RV).
CO[C@H]1/C=C/O[C@@]2(C)Oc3c(C)c(O)c4c(O)c(c(/C=N/N5CCN(C)CC5)c(O)c4c3C2=O)NC(=O)/C(C)=C\C=C\[C@H](C)[C@H](O)[C@@H](C)[C@@H](O)[C@@H](C)[C@H](OC(C)=O)[C@@H]1C gave an MIC of 0.05 µg/mL (resazurin; ATCC35801 ERDMAN; 7 days).
COc1cccc2c1C(=O)c1c(O)c3c(c(O)c1C2=O)C[C@@](O)(C(=O)CO)C[C@@H]3O[C@H]1C[C@H](N)[C@H](O)[C@H](C)O1 has an MIC of 5 µM (resazurin; H37RV).
CCOC(=O)c1c(NC(=O)c2cc(C(F)(F)F)cc(C(F)(F)F)c2)sc2c1CCN(CC)C2 gave an MIC of > 200 µM (resazurin; H37RV).
CO[C@H]1/C=C/O[C@@]2(C)Oc3c(C)c(O)c4c(O)c(c(/C=N/N5CCN(C)CC5)c(O)c4c3C2=O)NC(=O)/C(C)=C\C=C\[C@H](C)[C@H](O)[C@@H](C)[C@@H](O)[C@@H](C)[C@H](OC(C)=O)[C@@H]1C has an MIC of 0.17 µg/mL (H37RV; 14 days).
The MIC of CCOC(=O)c1c(NC(=O)c2cc(C(F)(F)F)cc(C(F)(F)F)c2)sc2c1CCN(C(=O)OC(C)(C)C)C2 is reported as < 100 µM (resazurin; H37RV).
CC[C@@H](CO)NCCN[C@@H](CC)CO gave an MIC of 0.78 µg/mL (H37RV; 14 days).
With O=C1c2cccc(O)c2C(=O)c2c(O)cc(CO)cc21 the MIC was > 320 µM (resazurin; H37RV).
CCN1CCc2c(sc(N)c2C(=O)NC23CC4CC(CC(C4)C2)C3)C1 has an MIC of > 200 µM (resazurin; H37RV).
The MIC of CC[C@@H](CO)NCCN[C@@H](CC)CO is reported as 0.8 µg/mL (H37RV; 7 days).
